Legend:
[1] = target: Dipeptidyl peptidase 8 (Homo sapiens, UniProt Q6V1X1); assay: Inhibition of DPP8 (unknown origin)
[2] = Octanol/water partition coefficient, logD of compound at 74 kBq incubated for 2 mins by gamma counter method; assay type: physicochemical
Method in brief: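 Octanol and PBS phases were mixed and vortexed for 2 min, then centrifuged at 3,000 rpm for 10 min. Aliquots of 0.5 mL from each phase were γ-counted and corrected for mass and density. LogD was taken as log10 of the octanol/PBS radioactivity ratio.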

[3] = Stability in PBS assessed as compound remaining at 185 kBq measured upto 60 mins by radio-HPLC analysis; assay type: physicochemical; details: read-out: Stability
Method in brief: (§1)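 Radiotracer was incubated at 37 °C for up to 60 min in PBS (0.01 M, pH 7.4) or in mouse plasma. Samples were deproteinized with an equal volume of cold ACN and centrifuged. The supernatant was analyzed by radio-HPLC with 30 s fractions γ-counted to give the intact fraction. Triplicates.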

[4] = Stability in CD1 mouse plasma assessed as compound remaining at 185 kBq measured upto 60 mins by radio-HPLC analysis; assay type: ADME, cell-free; details: read-out: Stability; method in brief: as §1
[5] = Stability in PBS assessed as drug degradation at 185 kBq measured upto 60 mins by radio-HPLC analysis; assay type: physicochemical; details: buffer, 1 h; method in brief: as §1
[6] = Stability in CD1 mouse plasma assessed as drug degradation at 185 kBq measured upto 60 mins by radio-HPLC analysis; assay type: ADME, cell-free; details: 1 h; method in brief: as §1
[7] = Stability in female nude mouse harboring null mutation of CD1 antigen complex assessed as drug degradation at 5.1 to 7.4 MBq, iv measured at 60 mins by radio-HPLC analysis; assay type: ADME, organism-based; details: 1 h, dose 5.1-7.4 MBq
Method in brief: (§2)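 Female CD1 nude mice received 5.1–7.4 MBq i.v. EDTA blood collected at 15, 30 and 60 min p.i. (n=3 per time point) was centrifuged to plasma, deproteinized with cold ACN and centrifuged. The supernatant was analyzed by radio-HPLC with 30 s fractions γ-counted to give the percent intact tracer.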

[8] = Drug uptake in liver of female nude mouse harboring null mutation of CD1 antigen complex at 5.1 to 7.4 MBq, iv measured after 15 to 60 mins by gamma counter analysis; assay type: ADME, organism-based; details: in vivo, dose lower 5.1 MBq, time lower 15 min, dose upper 7.4 MBq, time upper 60 min
Method in brief: (§3)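 Female CD1 nude mice, 6–8 weeks old (20–25 g), received the radiotracer through the lateral tail vein. At 15, 30 and 60 min p.i. (n = 3 per time point) blood was drawn by cardiac puncture and the animals were euthanized. Organs were excised, weighed and γ-counted. Uptake is expressed as %ID/g.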

[9] = Drug uptake in intestine of female nude mouse harboring null mutation of CD1 antigen complex at 5.1 to 7.4 MBq, iv measured after 15 to 60 mins by gamma counter analysis; assay type: ADME, organism-based; details: in vivo, dose lower 5.1 MBq, time lower 15 min, dose upper 7.4 MBq, time upper 60 min; method in brief: as §3
[10] = Drug uptake in kidney of female nude mouse harboring null mutation of CD1 antigen complex assessed as increase in renal excretion at 5.1 to 7.4 MBq, iv measured after 15 to 60 mins by gamma counter analysis; assay type: ADME, organism-based; details: in vivo, dose lower 5.1 MBq, time lower 15 min, dose upper 7.4 MBq, time upper 60 min; method in brief: as §3
[11] = Drug uptake in urinary bladder of female nude mouse harboring null mutation of CD1 antigen complex assessed as increase in renal excretion at 5.1 to 7.4 MBq, iv measured after 15 to 60 mins by gamma counter analysis; assay type: ADME, organism-based; details: in vivo, dose lower 5.1 MBq, time lower 15 min, dose upper 7.4 MBq, time upper 60 min; method in brief: as §3
[12] = Drug uptake in tumor of female nude mouse harboring null mutation of CD1 antigen complex xenografted with human U-87 MG cells at 5 to 7.4 MBq, iv measured at 60 mins by PET/CT analysis; assay type: ADME, organism-based, Neoplasm; details: in vivo, 1 h, dose 5-7.4 MBq
Method in brief: (§4)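 U-87MG xenografts (5×10^6 cells, subcutaneous flank) were grown in female CD1 nude mice to about 200 mm3. Dynamic whole-body PET over 60 min p.i. was followed by CT. Images were reconstructed with OSEM 3D and expressed as %ID/mL to give time-activity curves. For blocking, the FAP inhibitor (5 mg/kg) was given via the tail vein 30 min before the tracer; n=4.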

[13] = Drug uptake in tumor of female nude mouse harboring null mutation of CD1 antigen complex xenografted with human U-87 MG cells at 5 to 7.4 MBq, iv pretreated with (S)-N-(2-(2-cyano-4,4-difluoropyrrolidin-1-yl)-2-oxoethyl)quinoline-4-carboxamide for 30 mins followed by radioligand addition and measured measured after 60 mins by PET/CT analysis; assay type: ADME, organism-based, Neoplasm; details: in vivo, 1 h, dose 5-7.4 MBq; method in brief: as §4
[14] = Drug uptake in skull of female nude mouse harboring null mutation of CD1 antigen complex xenografted with human U-87 MG cells at 5 to 7.4 MBq, iv measured after 60 mins by gamma counter analysis; assay type: ADME, organism-based; details: in vivo, 1 h, dose 5-7.4 MBq
[15] = Ratio of drug level in tumor to muscle of female nude mouse harboring null mutation of CD1 antigen complex xenografted with human U-87 MG cells at 5 to 7.4 MBq, iv measured at 60 mins postinjection by gamma counter analysis; assay type: ADME, organism-based; details: in vivo, 1 h, dose 5-7.4 MBq
Method in brief: (§5)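 Subcutaneous U-87MG xenografts (5×10^6 cells in DPBS, hind flank) were grown in female CD1 nude mice to about 200 mm3. After tail-vein radiotracer injection and a 60 min dynamic PET scan, tissues were harvested at 60 min p.i. and γ-counted (%ID/g). Tumor-to-tissue ratios are means ± SD of individual ratios, n=4 per tracer.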

[16] = Ratio of drug level in tumor to blood of female nude mouse harboring null mutation of CD1 antigen complex xenografted with human U-87 MG cells at 5 to 7.4 MBq, iv measured at 60 mins postinjection by gamma counter analysis; assay type: ADME, organism-based; details: tumour, 1 h, dose 5-7.4 MBq; method in brief: as §5
[17] = Ratio of drug level in tumor to small intestine of female nude mouse harboring null mutation of CD1 antigen complex xenografted with human U-87 MG cells at 5 to 7.4 MBq, iv measured at 60 mins postinjection by gamma counter analysis; assay type: ADME, organism-based; details: in vivo, 1 h, dose 5-7.4 MBq; method in brief: as §5
[18] = Ratio of drug level in tumor to liver of female nude mouse harboring null mutation of CD1 antigen complex xenografted with human U-87 MG cells at 5 to 7.4 MBq, iv measured at 60 mins postinjection by gamma counter analysis; assay type: ADME, organism-based; details: in vivo, 1 h, dose 5-7.4 MBq; method in brief: as §5
[19] = Drug uptake in tumor of female nude mouse harboring null mutation of CD1 antigen complex xenografted with FAP-negative human HT-29 cells at 5 to 7.4 MBq, iv measured at 60 mins by PET/CT analysis; assay type: ADME, organism-based, Neoplasm; details: in vivo, 1 h, dose 5-7.4 MBq
Method in brief: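 HT29 xenografts (10×10^6 cells, subcutaneous hind flank) were grown in female CD1 nude mice to about 200 mm3. After tail-vein injection of the tracer, dynamic PET over 60 min was followed by CT. Images were reconstructed with OSEM 3D and tumor uptake was expressed as %ID/mL from time-activity curves, n=4.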

[20] = Drug uptake in tumor of female nude mouse harboring null mutation of CD1 antigen complex xenografted with FAP-negative human HT-29 cells at 5 to 7.4 MBq, iv measured after 60 mins by autoradiography; assay type: ADME, organism-based, Neoplasm; details: in vivo, 1 h, dose 5-7.4 MBq
Method in brief: (§6)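 Right after imaging and γ-counting, tumors from HT29 or U-87MG xenografts were snap-frozen and embedded in OCT. Sections of 100 µm were exposed overnight to phosphor screens. Non-blocked tumors were compared with tumors from mice pre-injected with the FAP inhibitor.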

[21] = Drug uptake in tumor of female nude mouse harboring null mutation of CD1 antigen complex xenografted with human U-87 MG cells at 5 to 7.4 MBq, iv measured after 60 mins by autoradiography; assay type: ADME, organism-based, Neoplasm; details: in vivo, 1 h, dose 5-7.4 MBq; method in brief: as §6
[22] = Drug uptake in tumor of female nude mouse harboring null mutation of CD1 antigen complex xenografted with human U-87 MG cells with increased FAP positive tumor area at 5 to 7.4 MBq, iv measured after 60 mins by immunohistochemistry analysis; assay type: ADME, organism-based, Neoplasm; details: in vivo, 1 h, dose 5-7.4 MBq
[23] = Drug uptake in tumor of female nude mouse harboring null mutation of CD1 antigen complex xenografted with human HT-29 cells with decreased FAP positive tumor area at 5 to 7.4 MBq, iv measured after 60 mins by immunohistochemistry analysis; assay type: ADME, organism-based, Neoplasm; details: in vivo, 1 h, dose 5-7.4 MBq
[24] = Drug uptake in bone structures of female nude mouse harboring null mutation of CD1 antigen complex xenografted with human U-87 MG cells at 5 to 7.4 MBq, iv measured after 60 mins by gamma counter analysis; assay type: ADME, organism-based, Bone element; details: in vivo, 1 h, dose 5-7.4 MBq
[25] = Drug uptake in blood of female nude mouse harboring null mutation of CD1 antigen complex at 5.1 to 7.4 MBq, iv measured after 15 to 60 mins by gamma counter analysis; assay type: ADME, organism-based; details: in vivo, dose lower 5.1 MBq, time lower 15 min, dose upper 7.4 MBq, time upper 60 min; method in brief: as §3
[26] = Stability in female nude mouse harboring null mutation of CD1 antigen complex assessed as compound remaining at 5.1 to 7.4 MBq, iv measured at 60 mins by radio-HPLC analysis; assay type: ADME, organism-based; details: in vivo, dose 5.1-7.4 MBq, read-out: Stability; method in brief: as §2
[27] = Drug uptake in large intestine of female nude mouse harboring null mutation of CD1 antigen complex assessed as increase in renal excretion at 5.1 to 7.4 MBq, iv measured at 60 mins by gamma counter analysis; assay type: ADME, organism-based; details: in vivo, 1 h, dose 5.1-7.4 MBq; method in brief: as §3
[28] = Drug uptake in tibia of female nude mouse harboring null mutation of CD1 antigen complex xenografted with human U-87 MG cells at 5 to 7.4 MBq, iv measured after 60 mins by gamma counter analysis; assay type: ADME, organism-based; details: in vivo, 1 h, dose 5-7.4 MBq

Sequence of Dipeptidyl peptidase 8 (Q6V1X1 whole entry): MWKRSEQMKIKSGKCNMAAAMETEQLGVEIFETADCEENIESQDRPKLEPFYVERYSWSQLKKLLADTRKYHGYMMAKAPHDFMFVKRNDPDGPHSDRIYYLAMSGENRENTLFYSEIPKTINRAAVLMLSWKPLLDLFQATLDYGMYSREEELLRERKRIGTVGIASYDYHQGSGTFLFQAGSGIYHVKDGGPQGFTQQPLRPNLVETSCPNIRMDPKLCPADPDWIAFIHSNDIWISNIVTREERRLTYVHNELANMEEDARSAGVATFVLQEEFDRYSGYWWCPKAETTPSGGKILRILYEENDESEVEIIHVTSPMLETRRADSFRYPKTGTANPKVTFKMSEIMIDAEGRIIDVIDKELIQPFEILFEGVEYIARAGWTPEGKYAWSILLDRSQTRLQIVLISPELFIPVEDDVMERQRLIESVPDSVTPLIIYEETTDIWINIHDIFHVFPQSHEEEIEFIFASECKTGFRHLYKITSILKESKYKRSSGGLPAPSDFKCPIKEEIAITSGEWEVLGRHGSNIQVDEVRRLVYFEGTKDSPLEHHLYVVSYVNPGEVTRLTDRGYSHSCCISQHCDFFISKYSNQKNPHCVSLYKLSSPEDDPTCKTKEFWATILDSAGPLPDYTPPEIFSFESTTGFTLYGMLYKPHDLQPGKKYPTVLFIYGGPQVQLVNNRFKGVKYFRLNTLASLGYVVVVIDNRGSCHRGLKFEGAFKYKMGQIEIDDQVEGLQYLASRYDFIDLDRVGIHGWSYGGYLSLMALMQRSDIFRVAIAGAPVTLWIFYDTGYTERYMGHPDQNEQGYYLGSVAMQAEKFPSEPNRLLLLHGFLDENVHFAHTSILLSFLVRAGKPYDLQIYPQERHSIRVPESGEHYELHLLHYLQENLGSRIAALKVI

logD at 2 min [2]	remaining at 1 h, 185 kBq [3]	remaining at 1 h, 185 kBq [4]	Stability [5]	Stability [6]	Stability [7]	Drug uptake [8]	Drug uptake [9]	Drug uptake [10]	Drug uptake [11]	Drug uptake [12]	Drug uptake [13]	Drug uptake [14]	Ratio [15]	Ratio [16]	Ratio [17]	Ratio [18]	Drug uptake [22]	Drug uptake [23]	Drug uptake [24]	further results	Compound
–	–	–	–	–	–	–	–	–	–	–	–	–	–	–	–	–	–	–	–	IC50 [1]: 4.7 µM	N#C[C@@H]1CC(F)(F)CN1C(=O)CNC(=O)c1ccnc2ccccc12
0.77	> 70%	> 70%	Stable	Stable	Unstable	Active	Active	Active	Active	< 3 %ID/ml	Not Active	Active	6.48	5.01	0.22	1.64	Active	Not Active	Active	Drug uptake [19]: 1.86 %ID/ml; Drug uptake [20]: Active; Drug uptake [21]: Active	COC(C[18F])COc1ccc2nccc(C(=O)NCC(=O)N3CC(F)(F)C[C@H]3C#N)c2c1 (stereo not given in full)
-0.27	> 70%	> 70%	Stable	Stable	Unstable	Active	Active	Active	Active	< 3 %ID/ml	Not Active	Active	5.26	6.56	0.12	1.67	Active	Not Active	Active	Drug uptake [25]: 0.13 % ID/g	N#C[C@@H]1CC(F)(F)CN1C(=O)CNC(=O)c1ccnc2ccc(OCC(O)C(O)C[18F])cc12 (stereo not given in full)
-1.77	> 70%	> 70%	Stable	Stable	–	Active	Active	Active	Active	10.16 %ID/ml	Not Active	Active	6.54	6.35	2.43	4.77	Active	Not Active	Active	remaining at 1 h [26]: 56.5%; Drug uptake [25]: 0.24 % ID/g; Drug uptake [27]: 0.38 % ID/g; Drug uptake [28]: 4.33 % ID/g; Drug uptake [20]: Active; Drug uptake [21]: Active	[2H]C([2H])([18F])[N+](C)(C)CCCOc1ccc2nccc(C(=O)NCC(=O)N3CC(F)(F)C[C@H]3C#N)c2c1

Source: ChEMBL document CHEMBL5543163, “Druglike, 18F-labeled PET Tracers Targeting Fibroblast Activation Protein” (J Med Chem, 2024)
